Experiment [1] in a line: hit retest on RPL19A-GFP reporter strain – cell-based, S. cerevisiae, flow cytometry, cherry picks, mother/daughter gates, confirmation (AID 2270;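 active = GFP response below 50% of the DMSO control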). The conditions noted are these: 3 h, at 10 µM, stronger effect = lower value, 100 = same GFP as DMSO wells. (In flow cytometry, cells or beads pass a laser one at a time.)
A short description of experiment [2]: yeast TOR pathway reporter LAP4-GFP change – cell-based, cherry picks, flow cytometry, mother/daughter gates, confirmation (AID 2271;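 active = GFP response above 150% of the DMSO control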;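 note: ratio of sample to DMSO plate mean so 100% equals DMSO level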). The conditions noted are these: S. cerevisiae LAP4-GFP strain, 3 h, at 10 µM, stronger effect = higher value, 100 means same as DMSO control. A digest of the protocol:
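Test system: GFP-fusion yeast strain. Medium: synthetic complete (SC) yeast growth medium. Timing: 3 h treatment at 30 °C with rotation. Measured by: GFP by flow cytometry. Control set: positive rapamycin (400 ng/mL), negative DMSO.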

Experiment [3] in a line: TOR pathway reporter MEP2-GFP, retest of hits – S. cerevisiae, flow cytometry GFP, cherry picks, confirmation (AID 2272;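 active = GFP response above 150% of the DMSO control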;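 note: ratio of well signal to plate DMSO mean so 100% equals DMSO level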). Conditions: S. cerevisiae MEP2-GFP strain, 3 h, at 10 µM, stronger effect = higher value.
Experiment [4] in a line: yeast AGP1-GFP fluorescence change, single-dose – cell-based, flow cytometry, S. cerevisiae, cherry picks, confirmation (AID 2273).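 Note: median GFP channel fluorescence over the whole cell population gate.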 Conditions: S. cerevisiae AGP1-GFP strain, 3 h, at 10 µM.
Experiment [5] in a line: TOR pathway CIT2 reporter hit retest – S. cerevisiae, GFP fusion, cherry picks, mother/daughter gates, confirmation (AID 2274). Conditions: S. cerevisiae CIT2-GFP strain, flow cytometry, 3 h, at 10 µM, stronger effect = higher value.
The mark [6] stands for this setting: measured here: daughter cell gate.
The mark [7] stands for this setting: measured here: mother cell gate.
The mark [8] stands for this setting: measured here: daughter cell gate response.
The mark [9] stands for this setting: measured here: mother cell gate response.

Activity calls are given as the source filed them.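 Rule for the calls, unless noted: active = GFP response above 150% of the DMSO level; inconclusive = fewer than 70 events counted for a yeast strain; inactive = the rest.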

Turning to `O=C(NNC(=O)C1CCCCC1)C(=O)NC1CCCCC1`, the GFP response vs DMSO in experiment [1] was 99.1% (inactive); in experiment [1] (setting [6]) it was 99.8%; in experiment [1] (setting [7]) it was 99.3%; in experiment [3], 112% (inactive). For the same compound, the GFP response relative to DMSO in experiment [2] was 98.8% (inactive); in experiment [2] (setting [8]), 97.9%; in experiment [2] (setting [9]), 97.5%. For the same compound, the GFP response, % of DMSO in experiment [4] was 104% (inactive); in experiment [5] it was 104% (inactive); in experiment [5] (setting [6]) it was 102%; in experiment [5] (setting [7]), 104%.
As for `CCOC(=O)/C(=N\NC(=O)c1ccccc1)c1ccccc1`, the GFP response vs DMSO is 97.2% (inactive) in experiment [1], 95.7% in experiment [1] (setting [6]), 98.1% in experiment [1] (setting [7]) and 104% (inactive) in experiment [3]. In addition, the GFP response relative to DMSO in experiment [2] was 107% (inactive); in experiment [2] (setting [8]), 105%; in experiment [2] (setting [9]) it was 106%. The GFP response, % of DMSO in experiment [4] was 96.5% (inactive); in experiment [5], 101% (inactive); in experiment [5] (setting [6]) it was 100%; in experiment [5] (setting [7]), 99.1%.
For the compound `CS(=O)(=O)N1CCc2cc(C(=O)Nc3ccc(COCC(F)(F)F)cc3)ccc21`, the GFP response vs DMSO was 102% (inactive) in experiment [1], 104% in experiment [1] (setting [6]), 103% in experiment [1] (setting [7]) and 100% (inactive) in experiment [3]. Moreover, the GFP response relative to DMSO in experiment [2] was 92.6% (inactive); in experiment [2] (setting [8]), 97.2%; in experiment [2] (setting [9]), 93.1%. Besides, the GFP response, % of DMSO is 96.1% (inactive) in experiment [4], 110% (inactive) in experiment [5], 108% in experiment [5] (setting [6]) and 111% in experiment [5] (setting [7]).
As for `CC(C)(C)c1cc(C(c2cccnc2)N2CCN(CCO)CC2)cc(C(C)(C)C)c1O` (stereo not drawn), the GFP response vs DMSO in experiment [1] was 98.2% (inactive); in experiment [1] (setting [6]) it was 108%; in experiment [1] (setting [7]), 91.3%; in experiment [3], 118% (inactive). The GFP response relative to DMSO in experiment [2] was 151% (active); in experiment [2] (setting [8]), 168%; in experiment [2] (setting [9]) it was 138%. Moreover, the GFP response, % of DMSO in experiment [4] was 94.3% (inactive); in experiment [5], 99.3% (inactive); in experiment [5] (setting [6]), 126%; in experiment [5] (setting [7]), 82.8%.
As to `Cc1ccc(S(=O)(=O)Nc2cc(Cl)c(O)c3ncccc23)cc1`, the GFP response vs DMSO in experiment [1] was 95.2% (inactive); in experiment [1] (setting [6]), 94.2%; in experiment [1] (setting [7]), 97.1%; in experiment [3], 110% (inactive). The GFP response relative to DMSO in experiment [2] was 122% (inactive); in experiment [2] (setting [8]), 120%; in experiment [2] (setting [9]) it was 126%. Further, the GFP response, % of DMSO in experiment [4] is 91.2% (inactive); in experiment [5], 97.8% (inactive); in experiment [5] (setting [6]) it was 100%; in experiment [5] (setting [7]), 96.8%.
In the case of `Clc1ccc(-c2nnnn2-c2ccc(Cl)cc2)cc1`, the GFP response vs DMSO is 101% (inactive) in experiment [1], 102% in experiment [1] (setting [6]), 100% in experiment [1] (setting [7]) and 99.3% (inactive) in experiment [3]. For the same compound, the GFP response relative to DMSO in experiment [2] is 97.7% (inactive); in experiment [2] (setting [8]), 102%; in experiment [2] (setting [9]), 96.4%. For the same compound, the GFP response, % of DMSO in experiment [4] is 95.9% (inactive); in experiment [5], 100% (inactive); in experiment [5] (setting [6]), 101%; in experiment [5] (setting [7]) it was 99.3%.
With `Cc1ccc(C(=O)c2c3ccccc3[n+]([O-])n2CCO)cc1`, the GFP response vs DMSO in experiment [1] was 97% (inactive); in experiment [1] (setting [6]), 97.4%; in experiment [1] (setting [7]), 96.6%; in experiment [3], 98.3% (inactive). Moreover, the GFP response relative to DMSO is 96.7% (inactive) in experiment [2], 96% in experiment [2] (setting [8]) and 94% in experiment [2] (setting [9]). Moreover, the GFP response, % of DMSO in experiment [4] was 97.6% (inactive); in experiment [5], 96.9% (inactive); in experiment [5] (setting [6]), 99.1%; in experiment [5] (setting [7]) it was 97.3%.
`CC(Oc1ccc(Cl)cc1Cl)C(=O)NC1=NN(c2ccccc2)C(=O)C1` (stereo not drawn): the GFP response vs DMSO in experiment [1] was 95.8% (inactive); in experiment [1] (setting [6]) it was 98.9%; in experiment [1] (setting [7]) it was 96.4%; in experiment [3] it was 98.3% (inactive). The GFP response relative to DMSO was 101% (inactive) in experiment [2], 101% in experiment [2] (setting [8]) and 98.3% in experiment [2] (setting [9]). In addition, the GFP response, % of DMSO was 102% (inactive) in experiment [4], 98.3% (inactive) in experiment [5], 99.1% in experiment [5] (setting [6]) and 97.3% in experiment [5] (setting [7]).
`Cc1ccccc1C(=O)Nc1cccc(C#N)c1`: the GFP response vs DMSO is 95.6% (inactive) in experiment [1], 96.7% in experiment [1] (setting [6]), 94.2% in experiment [1] (setting [7]) and 108% (inactive) in experiment [3]. Besides, the GFP response relative to DMSO in experiment [2] was 97.7% (inactive); in experiment [2] (setting [8]) it was 99%; in experiment [2] (setting [9]), 97.4%. Further, the GFP response, % of DMSO in experiment [4] was 99.8% (inactive); in experiment [5], 97.2% (inactive); in experiment [5] (setting [6]), 99.3%; in experiment [5] (setting [7]) it was 97.1%.
Consider `CCOc1cc(/C=C2/N=C(c3ccc4c(c3)OCO4)OC2=O)ccc1OC(C)=O`, for which the GFP response vs DMSO is 92% (inactive) in experiment [1], 87.5% in experiment [1] (setting [6]), 94.2% in experiment [1] (setting [7]) and 101% (inactive) in experiment [3]. For the same compound, the values for the GFP response relative to DMSO in experiment [2], in experiment [2] (setting [8]) and in experiment [2] (setting [9]) were 95.7% (inactive), 95.9% and 96.2%, respectively. Also, the GFP response, % of DMSO in experiment [4] was 103% (inactive); in experiment [5] it was 97.3% (inactive); in experiment [5] (setting [6]) it was 95.6%; in experiment [5] (setting [7]), 98.1%.
In the case of `COc1ccccc1N=Cc1nc(-c2ccccc2)oc1OC(C)=O`, the GFP response vs DMSO is 98.2% (inactive) in experiment [1], 96.9% in experiment [1] (setting [6]), 98.3% in experiment [1] (setting [7]) and 101% (inactive) in experiment [3]. For the same compound, the results for the GFP response relative to DMSO in experiment [2], in experiment [2] (setting [8]) and in experiment [2] (setting [9]) were 103% (inactive), 101% and 106%, respectively. The GFP response, % of DMSO in experiment [4] is 70.7% (inactive); in experiment [5] it was 90.1% (inactive); in experiment [5] (setting [6]) it was 88.4%; in experiment [5] (setting [7]), 90.7%.
As for `CCOC(=O)CCS(=O)(=O)c1nc(-c2ccccc2)cc(C(F)(F)F)n1`, the GFP response vs DMSO in experiment [1] is 98.8% (inactive); in experiment [1] (setting [6]), 102%; in experiment [1] (setting [7]), 93.5%; in experiment [3], 146% (inactive). The values for the GFP response relative to DMSO in experiment [2], in experiment [2] (setting [8]) and in experiment [2] (setting [9]) were 164% (active), 153% and 170%, respectively. The GFP response, % of DMSO is 127% (inactive) in experiment [4], 100% (inactive) in experiment [5], 106% in experiment [5] (setting [6]) and 92.3% in experiment [5] (setting [7]).
`Cc1nnc(NC(=O)c2nc(S(=O)(=O)Cc3ccccc3)ncc2Cl)s1`: the GFP response vs DMSO in experiment [1] was 95.1% (inactive); in experiment [1] (setting [6]), 96.7%; in experiment [1] (setting [7]), 93.7%; in experiment [3], 99.3% (inactive). In addition, the GFP response relative to DMSO in experiment [2] was 96.5% (inactive); in experiment [2] (setting [8]) it was 99%; in experiment [2] (setting [9]), 98.4%. In addition, the GFP response, % of DMSO in experiment [4] is 103% (inactive); in experiment [5] it was 104% (inactive); in experiment [5] (setting [6]), 103%; in experiment [5] (setting [7]), 104%.

The values are drawn from PubChem BioAssay.
